Series [1] in a line: Resistance ratio of EC90 for NS5A A30T mutant in HCV genotype 3a infected in HuH7 replicon cells to EC90 for NS5A in HCV genotype 1a infected in HuH7 replicon cells. It counts as cell-based.
Series [2] relates to Hepatitis C virus subtype 1a. Description: Resistance ratio of EC90 for NS5A A92P mutant in HCV genotype 1a infected in HuH7 replicon cells to EC90 for NS5A in HCV genotype 1a infected in HuH7 replicon cells. The series is classed as cell-based.
The nature of series [3]: Resistance ratio of EC90 for NS5A L31V mutant in HCV genotype 4a infected in HuH7 replicon cells to EC90 for NS5A in HCV genotype 1a infected in HuH7 replicon cells. The series is classed as cell-based.
A short description of series [4]: Tmax in Wistar Han rat at 10 mg/kg, po by LC/MS method. It counts as ADME, organism-based. As to conditions: in vivo. Put shortly: (§1)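 Male Wistar Han rats, two per dosing group, dosed orally at 10 mg/kg in 10% TWEEN. Plasma was separated from collected blood by centrifugation and analysed by LC/MS.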
Series [5] in a line: MRT in Wistar Han rat at 300 mg/kg, po by LC/MS method. It counts as ADME, organism-based. The conditions noted are these: in vivo. Put shortly:
(§2)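 Single rising oral dose study in fed male Wistar Han rats, dosed PO in 10% TWEEN at the indicated doses. Plasma was obtained by centrifuging the blood, and compound levels were determined by LC/MS.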

Series [6] addresses T1, Nonstructural protein 5A (Hepatitis C virus) (UniProt Q5L478).
T1 sequence (whole entry): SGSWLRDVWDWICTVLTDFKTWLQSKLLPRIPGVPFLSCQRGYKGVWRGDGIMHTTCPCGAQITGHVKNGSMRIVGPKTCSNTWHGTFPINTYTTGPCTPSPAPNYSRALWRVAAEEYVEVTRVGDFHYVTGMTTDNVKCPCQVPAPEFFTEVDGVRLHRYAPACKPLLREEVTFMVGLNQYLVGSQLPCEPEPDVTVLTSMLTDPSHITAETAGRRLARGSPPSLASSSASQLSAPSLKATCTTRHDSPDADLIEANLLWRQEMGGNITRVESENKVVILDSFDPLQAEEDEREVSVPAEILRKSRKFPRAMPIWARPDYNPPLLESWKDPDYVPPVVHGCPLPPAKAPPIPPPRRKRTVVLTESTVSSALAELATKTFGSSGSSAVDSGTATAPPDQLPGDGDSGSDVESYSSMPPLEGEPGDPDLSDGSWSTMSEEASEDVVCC
As to the kind of experiment: Inhibition of NS5A P32L mutant in HCV genotype 4a infected in HuH7 replicon cells assessed as decrease in viral replication after 3 days by RT-PCR method. The series is classed as cell-based. As to conditions: Hepatitis C virus subtype 4a.

The nature of series [7]: Resistance ratio of EC90 for NS5A L28M/Y93H double mutant in HCV genotype 1b infected in HuH7 replicon cells to EC90 for NS5A in HCV genotype 1a infected in HuH7 replicon cells. It counts as cell-based. (In general: In antiviral work, replicon cells carry a viral genome segment that copies itself.)
Series [8] in a line: Resistance ratio of EC90 for NS5A L31M mutant in HCV genotype 2b infected in HuH7 replicon cells to EC90 for NS5A in HCV genotype 1a infected in HuH7 replicon cells. The series is classed as cell-based.
Series [9] addresses T1, Nonstructural protein 5A (Hepatitis C virus). As to the kind of experiment: Inhibition of NS5A L31V mutant in HCV genotype 1b infected in HuH7 replicon cells assessed as decrease in viral replication after 3 days by RT-PCR method. The conditions noted are these: Hepatitis C virus subtype 1b. It counts as cell-based.
A short description of series [10]: Resistance ratio of EC90 for NS5A F28Y mutant in HCV genotype 2a infected in HuH7 replicon cells to EC90 for NS5A in HCV genotype 1a infected in HuH7 replicon cells. The series is classed as cell-based.
In series [11] the test system is NS3 (Hepatitis C virus), A3EZJ3 [R155K,V36M]. As to the kind of experiment: Inhibition of NS3 R155K/V36M double mutant in HCV genotype 1a infected in HuH7 replicon cells assessed as decrease in viral replication after 3 days by RT-PCR method. The series is classed as cell-based. As to conditions: Hepatitis C virus subtype 1a.
Series [12] concerns the target T1, Nonstructural protein 5A (Hepatitis C virus). Description: Inhibition of NS5A A92K mutant in HCV genotype 1b infected in HuH7 replicon cells assessed as decrease in viral replication after 3 days by RT-PCR method. The series is classed as cell-based. As to conditions: Hepatitis C virus subtype 1b.
Series [13] has the same target. Description: Inhibition of NS5A A146S mutant in HCV genotype 2b infected in HuH7 replicon cells assessed as decrease in viral replication after 3 days by RT-PCR method. The conditions noted are these: Hepatitis C virus subtype 2b. It counts as cell-based.
Series [14] can be described thus: AUC in Wistar Han rat at 100 mg/kg, po by LC/MS method. It counts as ADME, organism-based. As to conditions: in vivo. Put shortly:
as §2

The target in series [15] is T1, Nonstructural protein 5A (Hepatitis C virus). As to the kind of experiment: Inhibition of NS5A in HCV genotype 3a infected in HuH7 replicon cells assessed as decrease in viral replication after 3 days by RT-PCR method. It counts as cell-based. As to conditions: Hepatitis C virus subtype 3a.
A short description of series [16]: Drug level in Wistar Han rat at 100 mg/kg, po measured at 24 hrs by LC/MS method. It counts as ADME, organism-based. The conditions noted are these: in vivo, read-out: Drug uptake. Put shortly:
as §2

Series [17] addresses T1, Nonstructural protein 5A (Hepatitis C virus). As to the kind of experiment: Inhibition of NS5A in HCV genotype 4a infected in HuH7 replicon cells assessed as decrease in viral replication after 3 days by RT-PCR method. The series is classed as cell-based. The conditions noted are these: Hepatitis C virus subtype 4a.
For series [18] the target is unchanged. Description: Inhibition of NS5A L31I mutant in HCV genotype 1b infected in HuH7 replicon cells assessed as decrease in viral replication after 3 days by RT-PCR method. The series is classed as cell-based. The conditions noted are these: Hepatitis C virus subtype 1b.
A short description of series [19]: Resistance ratio of EC90 for NS3 A156T mutant in HCV genotype 1b infected in HuH7 replicon cells to EC90 for NS5A in HCV genotype 1a infected in HuH7 replicon cells. It counts as cell-based.
For series [20], the target named is T1, Nonstructural protein 5A (Hepatitis C virus). Description: Inhibition of NS5A R81W mutant in HCV genotype 1a infected in HuH7 replicon cells assessed as decrease in viral replication after 3 days by RT-PCR method. It counts as cell-based. The conditions noted are these: Hepatitis C virus subtype 1a.
The test system of series [21] is T2, Nonstructural protein 5A (Hepatitis C virus), Q5L478 [L28M,Y93H].
T2 sequence (whole entry): T1 sequence (whole entry) with L28M, Y93H
Description: Inhibition of NS5A L28M/Y93H double mutant in HCV genotype 1b infected in HuH7 replicon cells assessed as decrease in viral replication after 3 days by RT-PCR method. It counts as cell-based. As to conditions: Hepatitis C virus subtype 1b.

The nature of series [22]: MRT in Wistar Han rat at 10 mg/kg, po by LC/MS method. It counts as ADME, organism-based. As to conditions: in vivo. Put shortly:
as §1

Series [23] deals with Hepatitis C virus subtype 1a. Description: Resistance ratio of EC90 for NS5A M28K mutant in HCV genotype 1a infected in HuH7 replicon cells to EC90 for NS5A in HCV genotype 1a infected in HuH7 replicon cells. It counts as cell-based.

Here are results for one molecule from ChEMBL document CHEMBL4177770, “Discovery of MK-6169, a Potent Pan-Genotype Hepatitis C Virus NS5A Inhibitor with Optimized Activity against Common Resistance-Associated Substitutions” (J Med Chem, 2018).

Residue numbers refer to the chain shown, from its start.

As for `COC(=O)N[C@H](C(=O)N1CCC[C@H]1c1ncc(-c2cc(F)c3c(c2)O[C@@H](c2ccc(C4CC4)s2)n2c-3cc3cc(-c4cnc([C@@H]5CCCN5C(=O)[C@@H](NC(=O)OC)[C@@H]5CCOC(C)(C)C5)[nH]4)ccc32)[nH]1)C(C)C`, the Ratio in series [1] was 1; in [2], < 1; in series [3], 2; in [7] it was 15; in series [8] it was 4; in series [10], 16. Besides, the values for the Ratio in series [19] and in series [23] were 1 and 100, respectively. Besides, in [4], the Tmax (commonly the time from dosing to the highest level) turned out to be 3 h. In addition, the mean residence time (MRT) (commonly a mean duration of stay, worked out from the concentration-time curve) in series [5] turned out to be 10.7 h; in series [22], 6.5 h. In addition, the EC90 (usually the point of the concentration-response curve where the effect stands at 90%) was 4.4 pM in [6]; 5.8 pM in series [9]; 2.5 pM in [11]; 26 pM in [12]; 3.4 pM in [13]; 1 to 6.6 pM in [15]. The EC90 is 6 pM in series [17], 21 pM in series [18], 0.32 pM in series [20] and 65 pM in [21]. Moreover, in series [14], the AUC (usually concentration integrated over time) was 7.82 µM·h. The concentration at 24 h in series [16] turned out to be 72 nM.
